# Source: ChEMBL document CHEMBL1156877, “Discovery of 6-benzyloxyquinolines as c-Met selective kinase inhibitors” (Bioorg Med Chem Lett, 2010)
# Legend:
# [1] = target: Vascular endothelial growth factor receptor 2 (Homo sapiens, UniProt P35968); test: Inhibition of recombinant KDR by TR-FRET assay
# Summary of the method: (§1)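 Recombinant tyrosine kinase incubated with test compound and substrate peptide/ATP for 90 min at 30 °C; enzyme amount, ATP level, substrate and cation vary by kinase. Reaction stopped, then TR-FRET reagent with europium-labelled anti-phospho-substrate antibody added for 5 min at room temperature; substrate phosphorylation read as time-resolved fluorescence.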
# [2] = target: Proto-oncogene tyrosine-protein kinase Src (Homo sapiens, UniProt P12931); test: Inhibition of recombinant Src by TR-FRET assay; summary of the method: as §1
# Sequence of Proto-oncogene tyrosine-protein kinase Src (P12931 2-536 limits assumed): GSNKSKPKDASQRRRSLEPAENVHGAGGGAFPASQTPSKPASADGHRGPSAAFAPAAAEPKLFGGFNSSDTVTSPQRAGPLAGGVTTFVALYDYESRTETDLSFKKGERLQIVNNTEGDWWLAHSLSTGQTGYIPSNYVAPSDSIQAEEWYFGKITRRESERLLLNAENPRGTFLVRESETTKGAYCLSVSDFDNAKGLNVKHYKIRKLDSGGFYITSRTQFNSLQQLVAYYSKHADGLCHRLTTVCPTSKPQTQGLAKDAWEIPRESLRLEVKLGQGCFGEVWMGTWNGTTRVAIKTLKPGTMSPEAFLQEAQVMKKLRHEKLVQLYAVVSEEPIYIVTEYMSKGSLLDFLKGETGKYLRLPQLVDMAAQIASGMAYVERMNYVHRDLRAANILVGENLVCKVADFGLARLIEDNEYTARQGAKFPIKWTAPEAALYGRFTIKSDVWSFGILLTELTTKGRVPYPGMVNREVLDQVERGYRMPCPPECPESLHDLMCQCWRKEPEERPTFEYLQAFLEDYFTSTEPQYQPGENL
# [3] = target: Hepatocyte growth factor receptor (Homo sapiens, UniProt P08581); test: Inhibition of recombinant c-Met by TR-FRET assay
# Sequence of Hepatocyte growth factor receptor (P08581 whole entry): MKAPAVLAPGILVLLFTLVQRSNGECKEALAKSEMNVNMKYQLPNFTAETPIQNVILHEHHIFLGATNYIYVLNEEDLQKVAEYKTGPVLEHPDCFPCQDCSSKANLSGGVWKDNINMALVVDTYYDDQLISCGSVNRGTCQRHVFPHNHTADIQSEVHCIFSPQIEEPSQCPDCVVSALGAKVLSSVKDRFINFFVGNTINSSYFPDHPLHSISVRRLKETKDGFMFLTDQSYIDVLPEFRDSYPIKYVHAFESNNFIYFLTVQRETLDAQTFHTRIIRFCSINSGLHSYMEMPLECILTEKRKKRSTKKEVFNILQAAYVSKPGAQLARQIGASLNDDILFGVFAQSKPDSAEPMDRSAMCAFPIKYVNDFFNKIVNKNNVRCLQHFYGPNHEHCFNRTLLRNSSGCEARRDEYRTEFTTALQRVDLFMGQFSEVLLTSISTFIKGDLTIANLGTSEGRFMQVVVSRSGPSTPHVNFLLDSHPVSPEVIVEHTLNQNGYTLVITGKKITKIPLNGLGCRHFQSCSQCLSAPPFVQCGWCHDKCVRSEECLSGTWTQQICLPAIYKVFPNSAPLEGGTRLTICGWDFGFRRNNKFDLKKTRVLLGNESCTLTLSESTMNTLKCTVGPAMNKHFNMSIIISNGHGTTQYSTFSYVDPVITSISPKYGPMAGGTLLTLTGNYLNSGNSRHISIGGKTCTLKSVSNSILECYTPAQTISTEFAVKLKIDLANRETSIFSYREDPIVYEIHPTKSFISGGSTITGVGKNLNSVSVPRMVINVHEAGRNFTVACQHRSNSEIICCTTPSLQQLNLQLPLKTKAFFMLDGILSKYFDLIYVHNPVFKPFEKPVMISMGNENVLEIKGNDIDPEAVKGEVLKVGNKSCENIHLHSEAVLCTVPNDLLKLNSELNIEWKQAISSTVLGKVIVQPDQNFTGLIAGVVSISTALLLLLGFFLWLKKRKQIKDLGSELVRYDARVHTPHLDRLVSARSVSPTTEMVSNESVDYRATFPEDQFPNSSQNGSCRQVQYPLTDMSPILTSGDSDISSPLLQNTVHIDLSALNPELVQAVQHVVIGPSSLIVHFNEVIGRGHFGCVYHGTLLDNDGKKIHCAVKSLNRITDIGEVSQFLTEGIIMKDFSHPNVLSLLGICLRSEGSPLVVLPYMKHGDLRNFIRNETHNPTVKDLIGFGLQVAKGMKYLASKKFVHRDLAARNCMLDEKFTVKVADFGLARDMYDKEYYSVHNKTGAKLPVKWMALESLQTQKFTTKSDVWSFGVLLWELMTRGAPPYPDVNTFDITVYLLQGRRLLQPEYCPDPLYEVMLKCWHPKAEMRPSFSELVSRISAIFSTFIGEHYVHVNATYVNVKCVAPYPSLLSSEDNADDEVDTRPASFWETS
# [4] = target: RAC-alpha serine/threonine-protein kinase (Homo sapiens, UniProt P31749); test: Inhibition of recombinant AKT1 by IMAP assay
# Summary of the method: (§2)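 Recombinant enzyme mixed with test compound and substrate peptide/ATP solution, incubated 90 min at 30 °C; enzyme quantity, ATP, substrate and cation set per kinase. IMAP reagent then added for 5 min at room temperature, and peptide phosphorylation quantified by fluorescence polarization.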
# Ephrin type-A receptor 2 = Ephrin type-A receptor 2 (Homo sapiens, UniProt P29317); test: Inhibition of recombinant EphA2 by TR-FRET assay; summary of the method: as §1
# [5] = target: Protein-tyrosine kinase 6 (Homo sapiens, UniProt Q13882); test: Inhibition of recombinant BRK by TR-FRET assay; summary of the method: as §1
# [6] = target: Tyrosine-protein kinase ABL1 (Homo sapiens, UniProt P00519); test: Inhibition of recombinant Abl by TR-FRET assay; summary of the method: as §1
# [7] = target: T1, Receptor-type tyrosine-protein kinase FLT3 (Homo sapiens, UniProt P36888); test: Inhibition of recombinant Flt3 by TR-FRET assay; summary of the method: as §1
# T1 sequence (P36888 whole entry): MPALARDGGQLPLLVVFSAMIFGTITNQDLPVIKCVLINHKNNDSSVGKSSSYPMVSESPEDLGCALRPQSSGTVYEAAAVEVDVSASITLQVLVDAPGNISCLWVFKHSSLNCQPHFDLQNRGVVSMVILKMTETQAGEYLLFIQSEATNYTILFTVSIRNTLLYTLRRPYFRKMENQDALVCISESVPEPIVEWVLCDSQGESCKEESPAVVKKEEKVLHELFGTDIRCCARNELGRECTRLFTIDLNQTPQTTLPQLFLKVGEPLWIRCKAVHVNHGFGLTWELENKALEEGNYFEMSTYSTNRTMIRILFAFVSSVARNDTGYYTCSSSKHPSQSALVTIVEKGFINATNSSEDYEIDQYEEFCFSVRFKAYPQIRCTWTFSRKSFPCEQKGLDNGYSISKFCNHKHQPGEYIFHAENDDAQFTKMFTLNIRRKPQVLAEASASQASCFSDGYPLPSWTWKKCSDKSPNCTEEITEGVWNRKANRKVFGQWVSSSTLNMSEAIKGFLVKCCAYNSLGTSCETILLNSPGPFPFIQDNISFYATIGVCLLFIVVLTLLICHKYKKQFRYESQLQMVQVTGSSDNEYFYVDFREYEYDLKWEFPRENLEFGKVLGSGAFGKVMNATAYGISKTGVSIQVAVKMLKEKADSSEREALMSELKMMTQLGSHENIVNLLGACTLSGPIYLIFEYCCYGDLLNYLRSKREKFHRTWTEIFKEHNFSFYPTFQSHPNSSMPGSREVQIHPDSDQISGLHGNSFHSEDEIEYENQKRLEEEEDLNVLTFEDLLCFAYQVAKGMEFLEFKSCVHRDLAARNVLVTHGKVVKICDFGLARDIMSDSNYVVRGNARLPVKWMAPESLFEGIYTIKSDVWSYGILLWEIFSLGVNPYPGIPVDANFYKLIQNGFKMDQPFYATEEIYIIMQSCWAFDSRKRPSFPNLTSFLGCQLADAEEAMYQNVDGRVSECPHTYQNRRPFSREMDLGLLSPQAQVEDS
# [8] = target: T2, Protein kinase C beta type (Homo sapiens, UniProt P05771); test: Inhibition of recombinant PKCbeta1 by IMAP assay; summary of the method: as §2
# T2 sequence (P05771 whole entry): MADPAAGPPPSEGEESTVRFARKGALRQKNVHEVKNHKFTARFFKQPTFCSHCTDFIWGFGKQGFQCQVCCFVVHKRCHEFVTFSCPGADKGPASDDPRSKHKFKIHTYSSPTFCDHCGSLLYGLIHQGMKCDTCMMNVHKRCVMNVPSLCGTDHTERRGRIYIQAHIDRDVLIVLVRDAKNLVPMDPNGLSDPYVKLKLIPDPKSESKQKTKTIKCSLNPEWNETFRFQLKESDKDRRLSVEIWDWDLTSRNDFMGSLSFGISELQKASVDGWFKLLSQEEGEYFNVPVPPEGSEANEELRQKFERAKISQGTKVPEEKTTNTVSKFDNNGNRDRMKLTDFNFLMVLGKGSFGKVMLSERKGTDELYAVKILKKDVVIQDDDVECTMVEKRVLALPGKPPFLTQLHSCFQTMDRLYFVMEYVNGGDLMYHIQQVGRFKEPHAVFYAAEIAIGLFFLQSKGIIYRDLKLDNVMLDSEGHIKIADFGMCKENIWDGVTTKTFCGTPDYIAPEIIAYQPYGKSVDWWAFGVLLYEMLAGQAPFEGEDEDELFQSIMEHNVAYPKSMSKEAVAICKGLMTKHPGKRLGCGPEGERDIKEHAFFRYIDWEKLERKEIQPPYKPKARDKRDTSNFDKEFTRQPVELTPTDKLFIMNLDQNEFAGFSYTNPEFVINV
# [9] = Inhibition of recombinant PKA by IMAP assay; summary of the method: as §2
# [10] = target: T2, Protein kinase C beta type; test: Inhibition of recombinant PKCbeta2 by IMAP assay; summary of the method: as §2
# [11] = target: Cyclin-dependent kinase 1 (Homo sapiens, UniProt P06493); test: Inhibition of recombinant CDK1 by IMAP assay; summary of the method: as §2
# Sequence of Cyclin-dependent kinase 1 (P06493 whole entry): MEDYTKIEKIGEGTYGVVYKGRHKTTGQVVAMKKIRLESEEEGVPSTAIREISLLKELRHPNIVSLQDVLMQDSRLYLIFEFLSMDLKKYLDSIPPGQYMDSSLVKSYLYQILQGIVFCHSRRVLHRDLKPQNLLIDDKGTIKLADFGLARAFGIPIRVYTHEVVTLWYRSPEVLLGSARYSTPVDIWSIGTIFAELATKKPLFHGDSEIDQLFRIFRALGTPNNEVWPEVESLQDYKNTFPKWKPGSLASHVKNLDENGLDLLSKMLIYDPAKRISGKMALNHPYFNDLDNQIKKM
# [12] = target: Cyclin-dependent kinase 2 (Homo sapiens, UniProt P24941); test: Inhibition of recombinant CDK2 by IMAP assay; summary of the method: as §2
# [13] = target: T3, Tyrosine-protein kinase receptor UFO (Homo sapiens, UniProt P30530); test: Inhibition of recombinant AXL by TR-FRET assay; summary of the method: as §1
# T3 sequence (P30530 whole entry): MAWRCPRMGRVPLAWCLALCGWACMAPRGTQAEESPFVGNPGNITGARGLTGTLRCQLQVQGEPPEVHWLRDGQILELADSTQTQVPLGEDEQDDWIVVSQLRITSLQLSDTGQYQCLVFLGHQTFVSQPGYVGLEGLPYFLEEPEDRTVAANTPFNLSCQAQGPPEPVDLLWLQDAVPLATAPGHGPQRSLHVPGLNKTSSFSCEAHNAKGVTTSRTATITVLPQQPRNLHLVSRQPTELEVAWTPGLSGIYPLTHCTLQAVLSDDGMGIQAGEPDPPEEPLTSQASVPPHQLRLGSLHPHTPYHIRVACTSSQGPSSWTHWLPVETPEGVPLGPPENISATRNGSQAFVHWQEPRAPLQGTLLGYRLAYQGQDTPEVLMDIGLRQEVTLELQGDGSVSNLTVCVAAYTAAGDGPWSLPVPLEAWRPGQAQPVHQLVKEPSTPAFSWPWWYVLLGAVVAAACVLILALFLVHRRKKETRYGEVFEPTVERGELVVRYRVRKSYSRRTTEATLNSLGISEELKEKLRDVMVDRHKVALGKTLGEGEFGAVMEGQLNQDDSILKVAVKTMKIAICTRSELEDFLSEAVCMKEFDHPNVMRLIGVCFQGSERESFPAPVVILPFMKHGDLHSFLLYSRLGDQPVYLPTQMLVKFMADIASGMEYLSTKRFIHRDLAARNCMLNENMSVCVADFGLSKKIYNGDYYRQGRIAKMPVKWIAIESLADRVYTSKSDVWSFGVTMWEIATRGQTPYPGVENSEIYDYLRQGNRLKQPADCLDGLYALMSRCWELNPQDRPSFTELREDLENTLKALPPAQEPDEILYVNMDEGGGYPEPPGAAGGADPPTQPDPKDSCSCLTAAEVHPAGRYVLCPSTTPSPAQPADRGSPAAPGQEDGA
# [14] = target: Leukocyte tyrosine kinase receptor (Homo sapiens, UniProt P29376); test: Inhibition of recombinant LTK by TR-FRET assay; summary of the method: as §1
# [15] = target: Tyrosine-protein kinase Yes (Homo sapiens, UniProt P07947); test: Inhibition of recombinant YES by TR-FRET assay; summary of the method: as §1
# Sequence of Tyrosine-protein kinase Yes (P07947 whole entry): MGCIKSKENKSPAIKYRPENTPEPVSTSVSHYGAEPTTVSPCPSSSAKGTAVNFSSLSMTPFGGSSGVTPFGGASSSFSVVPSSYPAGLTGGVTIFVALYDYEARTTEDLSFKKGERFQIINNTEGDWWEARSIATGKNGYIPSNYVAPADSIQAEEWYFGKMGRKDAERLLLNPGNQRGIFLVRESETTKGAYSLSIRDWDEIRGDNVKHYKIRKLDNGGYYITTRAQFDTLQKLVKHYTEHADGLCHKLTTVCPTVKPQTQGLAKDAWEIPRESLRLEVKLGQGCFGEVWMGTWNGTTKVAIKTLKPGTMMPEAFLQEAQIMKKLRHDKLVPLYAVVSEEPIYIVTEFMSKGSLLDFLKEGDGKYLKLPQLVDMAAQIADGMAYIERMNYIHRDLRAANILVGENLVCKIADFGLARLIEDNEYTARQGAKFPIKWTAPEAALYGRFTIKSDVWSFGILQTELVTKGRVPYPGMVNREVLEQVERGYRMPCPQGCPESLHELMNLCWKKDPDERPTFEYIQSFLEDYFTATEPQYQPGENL
# [16] = Inhibition of recombinant PDGFR by TR-FRET assay; summary of the method: as §1
# [17] = target: Tyrosine-protein kinase Fyn (Homo sapiens, UniProt P06241); test: Inhibition of recombinant Fyn by TR-FRET assay; summary of the method: as §1
# [18] = target: Tyrosine-protein kinase Lck (Homo sapiens, UniProt P06239); test: Inhibition of recombinant LCK by TR-FRET assay
# [19] = target: Fibroblast growth factor receptor 2 (Homo sapiens, UniProt P21802); test: Inhibition of recombinant FGFR2 by TR-FRET assay; summary of the method: as §1
# [20] = target: Mast/stem cell growth factor receptor Kit (Homo sapiens, UniProt P10721); test: Inhibition of recombinant Kit by TR-FRET assay; summary of the method: as §1
# [21] = target: Insulin-like growth factor 1 receptor (Homo sapiens, UniProt P08069); test: Inhibition of recombinant IGF1R by TR-FRET assay; summary of the method: as §1
# Aurora kinase A = target: T4, Aurora kinase A (Homo sapiens, UniProt O14965); test: Inhibition of recombinant Aurora A by IMAP assay; summary of the method: as §2
# T4 sequence (O14965 whole entry): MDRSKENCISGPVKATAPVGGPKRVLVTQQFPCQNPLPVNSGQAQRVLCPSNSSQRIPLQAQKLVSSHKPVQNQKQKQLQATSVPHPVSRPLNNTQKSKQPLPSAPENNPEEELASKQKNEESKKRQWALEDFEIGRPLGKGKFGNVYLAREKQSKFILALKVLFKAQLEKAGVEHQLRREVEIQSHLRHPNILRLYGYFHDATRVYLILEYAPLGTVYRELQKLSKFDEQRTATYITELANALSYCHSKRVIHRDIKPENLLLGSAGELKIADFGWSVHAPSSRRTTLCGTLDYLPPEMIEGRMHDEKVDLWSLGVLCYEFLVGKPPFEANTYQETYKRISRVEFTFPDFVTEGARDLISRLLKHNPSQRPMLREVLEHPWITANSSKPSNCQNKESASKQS
# [22] = target: Macrophage-stimulating protein receptor (Homo sapiens, UniProt Q04912); test: Inhibition of recombinant RON by TR-FRET assay; summary of the method: as §1
# [23] = target: Protein kinase C alpha type (Homo sapiens, UniProt P17252); test: Inhibition of recombinant PKCalpha by IMAP assay; summary of the method: as §2
# [24] = Solubility in fasted state simulated intestinal fluid; assay type: physicochemical
# Insulin receptor = Insulin receptor (Homo sapiens, UniProt P06213); test: Inhibition of recombinant InsR by TR-FRET assay
# MKN-45 = test: Cytotoxicity against human MKN45 cells after 96 hrs by WST8 assay; assay type: functional, cell-based; details: MKN-45, 96 h
# Summary of the method: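 Tumour cells exposed to a range of compound concentrations for 96 h; cytotoxicity read with WST-8 cell counting kit.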
# Sequence of Vascular endothelial growth factor receptor 2 (P35968 whole entry): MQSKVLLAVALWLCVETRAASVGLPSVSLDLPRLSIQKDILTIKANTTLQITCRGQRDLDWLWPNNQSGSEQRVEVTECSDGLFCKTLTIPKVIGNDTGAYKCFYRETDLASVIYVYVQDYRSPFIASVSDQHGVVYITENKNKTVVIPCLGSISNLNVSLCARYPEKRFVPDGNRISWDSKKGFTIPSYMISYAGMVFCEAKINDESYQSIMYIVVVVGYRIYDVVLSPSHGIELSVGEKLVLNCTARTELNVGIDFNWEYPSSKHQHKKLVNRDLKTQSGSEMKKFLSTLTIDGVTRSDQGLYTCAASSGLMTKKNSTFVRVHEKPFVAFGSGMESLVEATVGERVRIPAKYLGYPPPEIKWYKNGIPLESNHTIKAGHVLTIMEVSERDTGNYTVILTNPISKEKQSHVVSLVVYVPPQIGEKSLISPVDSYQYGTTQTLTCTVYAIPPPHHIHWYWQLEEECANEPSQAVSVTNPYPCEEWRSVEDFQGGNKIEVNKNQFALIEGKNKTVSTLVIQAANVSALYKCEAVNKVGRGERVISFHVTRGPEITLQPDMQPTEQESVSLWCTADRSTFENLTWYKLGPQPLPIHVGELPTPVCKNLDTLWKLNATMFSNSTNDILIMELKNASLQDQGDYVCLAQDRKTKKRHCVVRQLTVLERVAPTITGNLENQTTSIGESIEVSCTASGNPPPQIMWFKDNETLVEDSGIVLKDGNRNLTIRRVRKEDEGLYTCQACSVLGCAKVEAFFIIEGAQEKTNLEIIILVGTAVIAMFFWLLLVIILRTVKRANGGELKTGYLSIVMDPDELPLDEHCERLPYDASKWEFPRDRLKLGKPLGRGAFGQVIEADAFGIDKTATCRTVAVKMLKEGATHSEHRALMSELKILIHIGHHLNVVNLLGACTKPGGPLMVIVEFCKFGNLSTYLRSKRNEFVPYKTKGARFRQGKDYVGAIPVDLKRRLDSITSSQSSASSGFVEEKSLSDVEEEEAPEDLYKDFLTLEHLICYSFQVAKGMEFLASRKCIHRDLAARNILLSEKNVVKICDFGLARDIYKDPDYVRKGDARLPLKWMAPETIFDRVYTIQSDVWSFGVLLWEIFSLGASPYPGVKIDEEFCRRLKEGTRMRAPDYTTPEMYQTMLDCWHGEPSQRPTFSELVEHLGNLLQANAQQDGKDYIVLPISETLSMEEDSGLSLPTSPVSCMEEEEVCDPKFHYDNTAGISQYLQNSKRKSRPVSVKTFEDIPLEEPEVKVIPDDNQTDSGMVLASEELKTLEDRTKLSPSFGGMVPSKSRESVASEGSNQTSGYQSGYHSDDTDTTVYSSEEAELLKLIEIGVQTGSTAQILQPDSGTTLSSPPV
compound,measurement,setting,value
C[C@H](Oc1ccc2ncccc2c1)c1c(Cl)ccc(F)c1Cl,IC50,[1],> 50 µM
same,IC50,[2],20 µM
same,IC50,[3],1.2 µM
C[C@@H](Oc1ccc2ncccc2c1)c1c(Cl)ccc(F)c1Cl,IC50,[1],23 µM
same,IC50,[4],> 50 µM
same,IC50,Ephrin type-A receptor 2,> 50 µM
same,IC50,[5],> 50 µM
same,IC50,[6],> 50 µM
same,IC50,[7],46 µM
same,IC50,[8],> 50 µM
same,IC50,[2],22 µM
same,IC50,[9],> 50 µM
same,IC50,[10],> 50 µM
same,IC50,[3],0.13 µM
same,IC50,[11],> 50 µM
same,IC50,[12],> 50 µM
same,IC50,[13],14 µM
same,IC50,[14],> 50 µM
same,IC50,[15],> 50 µM
same,IC50,[16],> 50 µM
same,IC50,[17],> 50 µM
same,IC50,[18],> 50 µM
same,IC50,[19],24 µM
same,IC50,[20],41 µM
same,IC50,[21],> 50 µM
same,IC50,Aurora kinase A,> 50 µM
same,IC50,[22],3.6 µM
C[C@@H](Oc1ccc2ncc(/C=C/C(N)=O)cc2c1)c1c(Cl)ccc(F)c1Cl,IC50,[1],11 µM
same,IC50,[4],> 50 µM
same,IC50,Ephrin type-A receptor 2,4.4 µM
same,IC50,[5],32 µM
same,IC50,[6],10 µM
same,IC50,[7],32 µM
same,IC50,[8],> 50 µM
same,IC50,[9],> 50 µM
same,IC50,[10],> 50 µM
same,IC50,[11],> 50 µM
same,IC50,[23],> 50 µM
same,IC50,[12],> 50 µM
same,IC50,[13],0.57 µM
same,solubility,[24],< 13 µg/mL
same,IC50,[14],18 µM
same,IC50,[15],26 µM
same,IC50,[16],> 50 µM
same,IC50,Insulin receptor,> 50 µM
same,IC50,[17],28 µM
same,IC50,[18],14 µM
same,IC50,[19],6.9 µM
same,IC50,[20],> 50 µM
same,IC50,[21],> 50 µM
same,IC50,Aurora kinase A,6.4 µM
same,IC50,[22],0.45 µM
CC(Oc1ccc2ncc(CCC(N)=O)cc2c1)c1c(Cl)ccc(F)c1Cl (racemic),IC50,[1],50 µM
same,IC50,[2],> 50 µM
same,IC50,[3],0.205 µM
same,IC50,MKN-45,4.4 µM
CC(Oc1ccc2ncccc2c1)c1c(Cl)ccc(F)c1Cl (racemic),IC50,[1],32 µM
same,IC50,[2],> 50 µM
same,IC50,[3],0.453 µM
CC(Oc1ccc2ncc(/C=C/C(N)=O)cc2c1)c1c(Cl)ccc(F)c1Cl (racemic),IC50,[1],26 µM
same,IC50,[2],> 50 µM
same,IC50,MKN-45,0.35 µM
CNC(=O)/C=C/c1cnc2ccc(OC(C)c3c(Cl)ccc(F)c3Cl)cc2c1 (racemic),IC50,[1],> 50 µM
same,IC50,[2],> 50 µM
same,IC50,MKN-45,0.24 µM
CC(Oc1ccc2ncc(/C=C/CN)cc2c1)c1c(Cl)ccc(F)c1Cl (racemic),IC50,[1],33 µM
same,IC50,[2],46 µM
same,IC50,[3],0.368 µM
same,IC50,MKN-45,4.3 µM
CC(Oc1ccc2ncc(/C=C/C(=O)O)cc2c1)c1c(Cl)ccc(F)c1Cl (racemic),IC50,[1],> 50 µM
same,IC50,[2],> 50 µM
same,IC50,[3],0.094 µM
same,IC50,MKN-45,10.2 µM
CC(Oc1ccc2ncc(/C=C/C(=O)N(C)C)cc2c1)c1c(Cl)ccc(F)c1Cl (racemic),IC50,[1],> 50 µM
same,IC50,[2],> 50 µM
same,IC50,[3],0.059 µM
same,IC50,MKN-45,0.61 µM
